The values that follow come from ChEMBL document CHEMBL4406800, “Discovery of Potent Protease-Activated Receptor 4 Antagonists with in Vivo Antithrombotic Efficacy” (J Med Chem, 2019).

By IC50 is commonly meant the concentration that gives 50% inhibition. As usually defined, the bioavailability is dose-corrected exposure relative to a reference, in per cent. For orientation: half-life means the time needed for the level to fall by half in the phase considered. A low value points to fast loss.

The nature of series [1]: Stability in human liver microsomes assessed as parent compound remaining measured after 10 mins. Conditions: for remaining at 10 min: liver microsomes, read-out: Stability; for Stability: microsomes, 10 min. In kind it is ADME, Microsome. A general note: Liver microsomes are vesicles of endoplasmic reticulum, rich in cytochrome P450 enzymes.
For series [2], the target named is T1, Proteinase-activated receptor 4 (Homo sapiens, UniProt Q96RI0).
T1 sequence (Q96RI0 whole entry): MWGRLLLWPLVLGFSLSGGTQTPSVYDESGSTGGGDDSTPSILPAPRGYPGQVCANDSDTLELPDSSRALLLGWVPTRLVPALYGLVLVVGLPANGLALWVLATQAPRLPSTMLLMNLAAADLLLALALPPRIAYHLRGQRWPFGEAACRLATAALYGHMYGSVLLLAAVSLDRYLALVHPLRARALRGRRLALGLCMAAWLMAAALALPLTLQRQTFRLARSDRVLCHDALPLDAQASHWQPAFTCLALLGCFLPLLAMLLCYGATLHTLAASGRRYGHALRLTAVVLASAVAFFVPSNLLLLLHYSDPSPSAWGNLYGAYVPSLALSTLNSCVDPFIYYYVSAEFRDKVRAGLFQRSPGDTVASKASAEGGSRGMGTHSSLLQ
Kind of series: Antagonist activity at full-length human PAR4 expressed in HEK293 cells assessed as inhibition of AYPGKF-induced intracellular calcium mobilization preincubated for 30 mins followed by AYPGKF addition and measured by calcium indicator-based FLIPR assay. In kind it is functional, cell-based. (In general: Calcium flux is commonly read through the fluorescence of an indicator in the cells.)

The nature of series [3]: Stability in rat liver microsomes assessed as parent compound remaining measured after 10 mins. Type of series: ADME, Microsome. As to conditions: read-out: Stability.
Series [4] is described as follows: Oral bioavailability in rat at 2 mg/kg. Type of series: ADME, organism-based. Conditions: in vivo. The gist of the method:
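Rat dosing: iv 0.5 mpk as a 10 min infusion in 25/75 propylene glycol/PEG400 at 2 ml/kg. po 2 mpk in 5/5/90 EtOH/TPGS/PEG300 at 5 mL/kg.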

Series [5] can be described thus: Half life in human liver microsomes. In kind it is ADME, Microsome. As to conditions: for t1/2: microsomes.
Series [6] is described as follows: Clearance in rat at 2 mg/kg, po or 0.5 mg/kg, iv administered as infusion for 10 mins. Conditions: in vivo. Type of series: ADME, organism-based.
Series [7] is described as follows: Half life in rat liver microsomes. Type of series: ADME, Microsome.
Series [8] can be described thus: Half life in rat at 2 mg/kg, po or 0.5 mg/kg, iv administered as infusion for 10 mins. Conditions: in vivo. In kind it is ADME, organism-based.

In the case of `COc1cc(OCc2ccc(C(F)(F)F)cc2)c2cc(-c3cn4nc(OC)sc4n3)oc2c1`, the remaining at 10 min is 79% in series [1] and 90% in series [3]. In series [2], the IC50 was 4.3 nM.

On to `COc1cc(OCc2ccccc2Cl)c2cc(-c3cn4nc(OC)sc4n3)oc2c1`, for which the remaining at 10 min worked out at 95% in series [1] and 78% in series [3]. Moreover, the IC50 in series [2] came out at 2.3 nM.

Take `COc1nn2cc(-c3cc4c(OCc5ccccc5)cccc4o3)nc2s1`: the remaining at 10 min amounted to 85% in series [1] and 75% in series [3]. Moreover, the IC50 in series [2] was 24 nM.

In the case of `COc1cc(OCc2cccc(O)c2)c2cc(-c3cn4nc(OC)sc4n3)oc2c1`, the remaining at 10 min was found to be 97% in series [1] and 49% in series [3]. Moreover, the IC50 in series [2] was found to be 3.1 nM.

With `COc1nn2cc(-c3cc4c(OC)ccc(OC)c4o3)nc2s1`, the remaining at 10 min amounted to 55% in series [1] and 28% in series [3].

As to `COc1nn2cc(-c3cc4c(OC)cccc4o3)nc2s1`, the remaining at 10 min in series [1] was determined as 40%; in series [3] it was 42%. The IC50 in series [2] was determined as 7.6 nM.

In the case of `COc1cc(OCc2ccccc2)c2cc(-c3cn4nc(OC)sc4n3)oc2c1`, the bioavailability in series [4] stood at 27%.

`CCOc1nn2cc(-c3cc4ccccc4o3)nc2s1`: the remaining at 10 min in series [1] turned out to be 57%; in series [3], 37%. The IC50 in series [2] amounted to 67 nM.

Take `COc1cc(OCc2cccc(COc3ccccc3)c2)c2cc(-c3cn4nc(OC)sc4n3)oc2c1`: the remaining at 10 min was 86% in series [1] and 64% in series [3]. For the same molecule, the IC50 in series [2] was 3.2 nM.

As to `COc1cc(OCc2cccc(C(F)(F)F)c2)c2cc(-c3cn4nc(OC)sc4n3)oc2c1`, the remaining at 10 min worked out at 93% in series [1] and 79% in series [3]. Besides, in series [2], the half-maximal inhibitory concentration (IC50) was determined as 3.1 nM.

Turning to `COc1cc(OCc2cccc(Cl)c2)c2cc(-c3cn4nc(OC)sc4n3)oc2c1`, the values for the remaining at 10 min in series [1] and in series [3] were 82% and 79%, respectively. Moreover, in series [2], the IC50 amounted to 3.3 nM.

As to `COc1cc(OCc2cccc(Oc3ccccc3)c2)c2cc(-c3cn4nc(OC)sc4n3)oc2c1`, the remaining at 10 min turned out to be 86% in series [1] and 42% in series [3]. Also, in series [2], the IC50 came out at 1.2 nM.

In the case of `COc1cc(OCc2cccc(CO)c2)c2cc(-c3cn4nc(OC)sc4n3)oc2c1`, the IC50 in series [2] came to 27 nM.

Consider `COc1cc(OCc2ccc(Cl)cc2)c2cc(-c3cn4nc(OC)sc4n3)oc2c1`, for which, in series [2], the IC50 was determined as 11 nM.

With `CCc1nn2cc(-c3cc4ccccc4o3)nc2s1`, the remaining at 10 min was 30% in series [1] and 3% in series [3]. Besides, the IC50 in series [2] amounted to 38 nM.

`COc1cc(OCc2ccccc2OC)c2cc(-c3cn4nc(OC)sc4n3)oc2c1`: the remaining at 10 min was found to be 82% in series [1] and 28% in series [3]. Further, in series [2], the 50% inhibitory concentration (IC50) stood at 19 nM.

Regarding `COc1cc(OCc2cccc(CCc3ccccc3)c2)c2cc(-c3cn4nc(OC)sc4n3)oc2c1`, the remaining at 10 min in series [1] stood at 99%; in series [3] it was 68%. In addition, the IC50 in series [2] stood at 2.4 nM.

Consider `COc1cc(OCc2ccc(OCc3ccccc3)cc2)c2cc(-c3cn4nc(OC)sc4n3)oc2c1`, for which the remaining at 10 min in series [1] amounted to 88%; in series [3] it was 84%. The IC50 in series [2] turned out to be 1.3 nM.

As for `COc1ccc2oc(-c3cn4nc(OC)sc4n3)cc2c1`, the remaining at 10 min is 30% in series [1] and 38% in series [3].

In the case of `COc1cc(OCc2cccc(C#N)c2)c2cc(-c3cn4nc(OC)sc4n3)oc2c1`, the remaining at 10 min in series [1] is 100%. Also, the IC50 in series [2] was determined as 0.98 nM.

Consider `COc1cc(OCc2cccc(Sc3ccccc3)c2)c2cc(-c3cn4nc(OC)sc4n3)oc2c1`, for which the remaining at 10 min came out at 80% in series [1] and 45% in series [3]. In addition, in series [2], the IC50 came out at 0.89 nM.

In the case of `COc1ccc(COc2cc(OC)cc3oc(-c4cn5nc(OC)sc5n4)cc23)cc1`, the remaining at 10 min in series [1] came to 73%; in series [3] it was 64%. Also, in series [2], the IC50 was 1.6 nM.

As to `COc1nn2cc(-c3cc4ccccc4o3)nc2s1`, the Stability in series [1] amounted to 80%. Moreover, the IC50 in series [2] was 4 nM. In series [5], this molecule came in with a t1/2 of 6.9 min. In addition, the remaining at 10 min in series [3] was found to be 31%.

In the case of `COc1cccc(COc2cc(OC)cc3oc(-c4cn5nc(OC)sc5n4)cc23)c1`, the remaining at 10 min worked out at 69% in series [1] and 34% in series [3]. The IC50 in series [2] came out at 9.4 nM.

For the molecule `COc1cc(OCCOCc2ccccc2)c2cc(-c3cn4nc(OC)sc4n3)oc2c1`, the results for the remaining at 10 min in series [1] and in series [3] were 75% and 25%, respectively. The IC50 in series [2] turned out to be 1.8 nM.

Take `CSc1nn2cc(-c3cc4ccccc4o3)nc2s1`: the results for the remaining at 10 min in series [1] and in series [3] were 25% and 4%, respectively. In addition, in series [2], the IC50 was determined as 11 nM. Also, the half-life in series [5] (liver microsomes) was found to be 5.4 min.

As for `CCSc1nn2cc(-c3cc4ccccc4o3)nc2s1`, the figures for the remaining at 10 min in series [1] and in series [3] were 45% and 35%, respectively. The IC50 in series [2] stood at 2900 nM.

As for `Cc1nn2cc(-c3cc4ccccc4o3)nc2s1`, the remaining at 10 min in series [1] worked out at 20%; in series [3], 4%. Besides, the half-maximal inhibitory concentration (IC50) in series [2] was 37 nM.

With `COc1cc(OCc2ccccc2C)c2cc(-c3cn4nc(OC)sc4n3)oc2c1`, the remaining at 10 min was 90% in series [1] and 46% in series [3]. Further, the IC50 in series [2] is 1.6 nM.

On to `COc1nn2cc(-c3cc4ccc(OC)c(OC)c4o3)nc2s1`, for which the remaining at 10 min in series [1] worked out at 20%; in series [3], 3%.

Turning to `c1ccc2oc(-c3cn4nc(C5CC5)sc4n3)cc2c1`, the values for the remaining at 10 min in series [1] and in series [3] were 62% and 53%, respectively. For the same molecule, the IC50 in series [2] stood at 530 nM.

Regarding `CNc1nn2cc(-c3cc4ccccc4o3)nc2s1`, the remaining at 10 min turned out to be 65% in series [1] and 2% in series [3]. Besides, the IC50 in series [2] amounted to 110 nM.

In the case of `CC(C)Oc1nn2cc(-c3cc4ccccc4o3)nc2s1`, the IC50 in series [2] came out at 760 nM.

With `COc1cc(OCCc2ccccc2)c2cc(-c3cn4nc(OC)sc4n3)oc2c1`, the remaining at 10 min came to 89% in series [1] and 43% in series [3]. In series [2], the IC50 came out at 1.1 nM.

As for `COc1cc(OCc2ccccc2C(F)(F)F)c2cc(-c3cn4nc(OC)sc4n3)oc2c1`, the IC50 in series [2] turned out to be 3.4 nM.

Take `COc1nn2cc(-c3cc4ccc(OCc5ccccc5)cc4o3)nc2s1`: the figures for the remaining at 10 min in series [1] and in series [3] were 94% and 68%, respectively.

Take `CS(=O)(=O)c1nn2cc(-c3cc4ccccc4o3)nc2s1`: the IC50 in series [2] was determined as 820 nM.

As for `COc1ccc2cc(-c3cn4nc(OC)sc4n3)oc2c1`, the remaining at 10 min in series [1] was found to be 57%; in series [3], 55%.

Consider `c1ccc(Sc2nn3cc(-c4cc5ccccc5o4)nc3s2)cc1`, for which, in series [2], the IC50 came to 1900 nM.

On to `COc1cc(OCc2ccccc2OCc2ccccc2)c2cc(-c3cn4nc(OC)sc4n3)oc2c1`, for which the remaining at 10 min in series [1] is 94%; in series [3], 22%. The IC50 in series [2] turned out to be 3.2 nM.

Take `COc1cc(OC)c2cc(-c3cn4nc(OC)sc4n3)oc2c1`: the clearance in series [6] was 33 mL/min/kg. Moreover, the half-life is 22 min in series [7] and 192 min in series [8]. For the same molecule, the Stability in series [1] amounted to 86%. The molecule further registered a bioavailability in series [4] of 1%. The molecule further returned a t1/2 in series [5] of 17 min. Also, in series [3], the remaining at 10 min came to 70%.

With `COc1nn2cc(-c3cc4cccc(OC)c4o3)nc2s1`, the remaining at 10 min in series [1] was determined as 25%; in series [3] it was 11%. Moreover, the IC50 in series [2] is 2.8 nM.

Take `COc1cc(OCCOc2ccccc2)c2cc(-c3cn4nc(OC)sc4n3)oc2c1`: the values for the remaining at 10 min in series [1] and in series [3] were 65% and 36%, respectively. Moreover, in series [2], the IC50 amounted to 0.81 nM.
